For one experiment, the system named is Enterococcus faecalis. The experiment in a line: Antibacterial activity was determined against gram positive organism, Streptococcus faecalis (MGH-2). The class given is functional. The essentials: (§1)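 MIC by standard microtitration against a panel of 10 representative Gram-negative and Gram-positive organisms; values reported in µg/mL.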
A further experiment deals with Klebsiella pneumoniae. The experiment in a line: Antibacterial activity was determined against gram negative organism, K. pneumoniae (MGH-2). Type of experiment: functional. Summed up:
as §1

The test system of another experiment is Pseudomonas aeruginosa. Nature of the experiment: Antibacterial activity was determined against gram negative organism, Pseudomonas aeruginosa (UI-18). Type of experiment: functional. Summed up:
as §1

A short description of experiment [1]: MIC ratio measured as the mean MICs of gram-positive bacteria. The class given is functional. The essentials:
(§2)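 Geometric mean of the MICs (µg/mL) over the Gram-negative or the Gram-positive strains of the 10-organism microtitration panel, calculated separately for each class.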

The subject of another experiment is Bacteria. Nature of the experiment: Antibacterial activity was determined against gram negative organism, Providencia rettgeri. (M1771). The class given is functional. Summed up:
as §1

Experiment [2] deals with DNA gyrase (Escherichia coli) (UniProt P0AES6+P0AES4).
The subject of a further experiment is Escherichia coli. The experiment in a line: Antibacterial activity was determined against gram negative organism, E. coli(vogel). Type of experiment: functional. Summed up:
as §1

Experiment [3] relates to Staphylococcus aureus. The experiment in a line: Antibacterial activity was determined against gram positive organism, Staphylococcus aureus (UC76). The class given is functional. Summed up:
as §1

In the next experiment the test system is Enterobacter cloacae. The experiment in a line: Antibacterial activity against gram negative organism, […] (MA2646). Type of experiment: functional.
Another experiment concerns Streptococcus pyogenes. The experiment in a line: Antibacterial activity was determined against gram positive organism, Streptococcus pyogenes (C203). Type of experiment: functional. Summed up:
as §1

The nature of experiment [4]: MIC ratio measured as the mean MICs of gram-negative bacteria. The class given is functional. The essentials:
as §2

In another experiment the test system is Streptococcus pneumoniae. The experiment in a line: Antibacterial activity was determined against gram positive organism, Streptococcus pneumoniae (SV-1). Type of experiment: functional. The essentials:
as §1

Experiment [5] concerns Staphylococcus aureus. The experiment in a line: Antibacterial activity was determined against gram positive organism, Staphylococcus aureus (H228). The class given is functional. Summed up:
as §1

The structures appear in SMILES notation. Converted amounts (≈) assume the structure as drawn.

Broadly, the MIC is the least concentration at which growth counts as inhibited. A high value points to weaker potency.

For `Cc1c(F)c(N2CCC(N)C2)cc2c1c(=O)c(C(=O)O)cn2-c1ccc(F)cc1F` (stereo unspecified), the MIC came to 0.1 µg/mL (≈ 0.24 µM) with Enterococcus faecalis; 0.1 µg/mL (≈ 0.24 µM) in the experiment on Klebsiella pneumoniae; 0.8 µg/mL (≈ 1.92 µM) against Pseudomonas aeruginosa; 0.2 µg/mL (≈ 0.479 µM) against Bacteria; 0.05 µg/mL (≈ 0.12 µM) in the experiment on Escherichia coli; 0.013 µg/mL (≈ 0.0311 µM) in the experiment with Staphylococcus aureus [3]. The MIC in the experiment with Enterobacter cloacae is 0.05 µg/mL (≈ 0.12 µM); in the experiment on Streptococcus pyogenes it was 0.05 µg/mL (≈ 0.12 µM); in the experiment with Streptococcus pneumoniae, 0.025 µg/mL (≈ 0.0599 µM); with Staphylococcus aureus [5], 0.05 µg/mL (≈ 0.12 µM). Further, the values for the Ratio in experiment [1] and in experiment [4] were 0.038 and 0.13, respectively. The molecule also registered a DNA cleavage in experiment [2] of 0.37 µg/mL.
In the case of `O=C(O)c1cn(C2CC2)c2c(Cl)c(N3CCNCC3)c(F)cc2c1=O`, the MIC in the experiment with Enterococcus faecalis amounted to 0.4 µg/mL (≈ 1.09 µM); against Klebsiella pneumoniae, 0.05 µg/mL (≈ 0.137 µM); against Pseudomonas aeruginosa it was 0.4 µg/mL (≈ 1.09 µM); in the experiment with Bacteria, 0.1 µg/mL (≈ 0.273 µM); with Escherichia coli, 0.025 µg/mL (≈ 0.0683 µM); in the experiment on Staphylococcus aureus [3], 0.05 µg/mL (≈ 0.137 µM). Also, the MIC against Enterobacter cloacae was determined as 0.025 µg/mL (≈ 0.0683 µM); against Streptococcus pyogenes, 0.2 µg/mL (≈ 0.547 µM); against Streptococcus pneumoniae, 0.1 µg/mL (≈ 0.273 µM); in the experiment with Staphylococcus aureus [5], 0.1 µg/mL (≈ 0.273 µM). In addition, the results for the Ratio in experiment [1] and in [4] were 0.13 and 0.066, respectively. Also, in [2], the DNA cleavage stood at 0.5 µg/mL.
Regarding `NC1CCN(c2c(F)cc3c(=O)c(C(=O)O)cn(C4CC4)c3c2Cl)C1` (stereo unspecified) [CLINAFLOXACIN], the MIC is 0.05 µg/mL (≈ 0.137 µM) with Enterococcus faecalis; 0.025 µg/mL (≈ 0.0683 µM) with Klebsiella pneumoniae; 0.05 µg/mL (≈ 0.137 µM) in the experiment on Pseudomonas aeruginosa; 0.025 µg/mL (≈ 0.0683 µM) against Bacteria; 0.025 µg/mL (≈ 0.0683 µM) in the experiment on Escherichia coli; 0.013 µg/mL (≈ 0.0355 µM) in the experiment with Staphylococcus aureus [3]. For the same molecule, the MIC in the experiment with Enterobacter cloacae was found to be 0.025 µg/mL (≈ 0.0683 µM); in the experiment with Streptococcus pyogenes, 0.05 µg/mL (≈ 0.137 µM); with Streptococcus pneumoniae, 0.025 µg/mL (≈ 0.0683 µM); against Staphylococcus aureus [5], 0.025 µg/mL (≈ 0.0683 µM). Also, the Ratio in experiment [1] and in experiment [4] was 0.029 in each case. This molecule yielded a DNA cleavage in experiment [2] of 0.5 µg/mL.
For the molecule `CCn1cc(C(=O)O)c(=O)c2c(C)c(F)c(N3CCNCC3)cc21`, the MIC in the experiment with Enterococcus faecalis is 1.6 µg/mL (≈ 4.8 µM); in the experiment on Klebsiella pneumoniae it was 0.4 µg/mL (≈ 1.2 µM); with Pseudomonas aeruginosa it was 1.6 µg/mL (≈ 4.8 µM); against Bacteria it was 0.4 µg/mL (≈ 1.2 µM); in the experiment on Escherichia coli it was 0.1 µg/mL (≈ 0.3 µM); with Staphylococcus aureus [3] it was 0.4 µg/mL (≈ 1.2 µM). Moreover, the MIC with Enterobacter cloacae stood at 0.2 µg/mL (≈ 0.6 µM); against Streptococcus pyogenes it was 6.3 µg/mL (≈ 18.9 µM); against Streptococcus pneumoniae, 3.1 µg/mL (≈ 9.3 µM); against Staphylococcus aureus [5], 3.1 µg/mL (≈ 9.3 µM). For the same molecule, the Ratio is 2.08 in [1] and 0.35 in experiment [4]. Besides, the DNA cleavage in experiment [2] was found to be 3 µg/mL.
On to `CCn1cc(C(=O)O)c(=O)c2c(C)c(F)c(N3CCC(N)C3)c(F)c21` (stereo unspecified), for which the MIC in the experiment with Enterococcus faecalis is 0.8 µg/mL (≈ 2.28 µM); with Klebsiella pneumoniae, 0.2 µg/mL (≈ 0.569 µM); against Pseudomonas aeruginosa, 1.6 µg/mL (≈ 4.55 µM); in the experiment on Bacteria, 0.4 µg/mL (≈ 1.14 µM); against Escherichia coli it was 0.05 µg/mL (≈ 0.142 µM); against Staphylococcus aureus [3], 0.1 µg/mL (≈ 0.285 µM). Also, the MIC against Enterobacter cloacae came out at 0.05 µg/mL (≈ 0.142 µM); with Streptococcus pyogenes, 3.1 µg/mL (≈ 8.82 µM); against Streptococcus pneumoniae, 1.6 µg/mL (≈ 4.55 µM); in the experiment on Staphylococcus aureus [5] it was 0.4 µg/mL (≈ 1.14 µM). In addition, the Ratio in [1] was 0.69; in experiment [4], 0.2. Further, the DNA cleavage in [2] worked out at 3 µg/mL.
`CCNCC1CCN(c2cc3c(c(C)c2F)c(=O)c(C(=O)O)cn3CC)C1` (stereo unspecified): the minimum inhibitory concentration (MIC) in the experiment with Enterococcus faecalis turned out to be 1.6 µg/mL (≈ 4.26 µM); in the experiment with Klebsiella pneumoniae it was 6.3 µg/mL (≈ 16.8 µM); in the experiment on Pseudomonas aeruginosa it was 25 µg/mL (≈ 66.6 µM); in the experiment with Bacteria it was 12.5 µg/mL (≈ 33.3 µM); against Escherichia coli, 1.6 µg/mL (≈ 4.26 µM); against Staphylococcus aureus [3] it was 0.4 µg/mL (≈ 1.07 µM). Further, the MIC is 3.1 µg/mL (≈ 8.26 µM) in the experiment with Enterobacter cloacae, 1.6 µg/mL (≈ 4.26 µM) in the experiment on Streptococcus pyogenes, 0.8 µg/mL (≈ 2.13 µM) against Streptococcus pneumoniae and 1.6 µg/mL (≈ 4.26 µM) in the experiment with Staphylococcus aureus [5]. The results for the Ratio in [1] and in experiment [4] were 1.06 and 6.28, respectively. The molecule further had a DNA cleavage in experiment [2] of 3 µg/mL.
For the molecule `CCn1cc(C(=O)O)c(=O)c2cc(F)c(N3CCC(N)C3)c(F)c21` (stereo unspecified), the MIC worked out at 0.4 µg/mL (≈ 1.19 µM) with Enterococcus faecalis; 0.2 µg/mL (≈ 0.593 µM) with Klebsiella pneumoniae; 0.4 µg/mL (≈ 1.19 µM) in the experiment on Pseudomonas aeruginosa; 0.2 µg/mL (≈ 0.593 µM) in the experiment with Bacteria; 0.1 µg/mL (≈ 0.296 µM) in the experiment on Escherichia coli; 0.1 µg/mL (≈ 0.296 µM) with Staphylococcus aureus [3]. In addition, the MIC with Enterobacter cloacae turned out to be 0.1 µg/mL (≈ 0.296 µM); in the experiment on Streptococcus pyogenes, 0.2 µg/mL (≈ 0.593 µM); in the experiment on Streptococcus pneumoniae, 0.4 µg/mL (≈ 1.19 µM); with Staphylococcus aureus [5], 0.4 µg/mL (≈ 1.19 µM). The results for the Ratio in [1] and in [4] were 0.27 and 0.17, respectively. In experiment [2], the DNA cleavage is 2.5 µg/mL.

The values are drawn from ChEMBL document CHEMBL1125920, “Synthesis and biological activity of 5-alkyl-1,7,8-trisubstituted-6-fluoroquinoline-3-carboxylic acids” (1991).
